# Calls of active or inactive are those of the source. The rule behind the calls is not given here.
# Assays:
# [1] = Binding affinity to microtubule
# [2] = Binding affinity to microtubule pretreated with cyclostreptin
# Summary of the method: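 Glutaraldehyde-crosslinked microtubules (60 µM) were preincubated overnight at 22 °C with 66 µM cyclostreptin in GAB (3.4 M glycerol, 10 mM NaPi, 1 mM EGTA, 6 mM MgCl2, pH 6.7) plus 0.1 mM GTP, then dialyzed 5 h against the same buffer. Flutax-2 (50 nM) was titrated with these microtubules, and the association constant for Flutax-2 binding was calculated.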
# [3] = Displacement of [3H]discodermolide from microtubule assessed as bound radioligand level at 20 uM treated before radioligand addition by competitive binding assay
# [4] = Displacement of [3H]paclitaxel from microtubule assessed as bound radioligand level at 20 uM treated after radioligand addition by competitive binding assay
# [5] = Displacement of [3H]epothilone B from microtubule assessed as bound radioligand level at 20 uM treated after radioligand addition by competitive binding assay
# [6] = Displacement of [3H]paclitaxel from microtubule assessed as bound radioligand level at 20 uM treated before radioligand addition by competitive binding assay
# [7] = Displacement of [3H]epothilone B from microtubule assessed as bound radioligand level at 20 uM treated before radioligand addition by competitive binding assay
# [8] = Displacement of [3H]discodermolide from microtubule assessed as bound radioligand level at 20 uM treated after radioligand addition by competitive binding assay
# [9] = Cytotoxicity against human A2780-1A9 cells; format: functional, cell-based
# [10] = system: A2780; assay: Cytotoxicity against human A2780 cells; format: functional, cell-based
# [11] = Cytotoxicity against human A2780AD cells; format: functional, cell-based; details: A2780 ADR
# [12] = system: A549; assay: Cytotoxicity against human A549 cells; format: functional, cell-based
# [13] = system: PtK2; assay: Displacement of Flutax-2 from microtubule in potoroo PtK2 cells at 100 uM; details: Potorous tridactylus
# [14] = Cytotoxicity against human 1A9PTX10 cells; format: functional, cell-based; details: 1A9/ptx-10
# [15] = system: A549; assay: Induction of mitotic cell cycle arrest in human A549 cells assessed as accumulation of cells at SubG1 phase at 20 nM after 24 hrs by flow cytometry (Rvb= 25%); format: functional
# [16] = Induction of micronucleation in potoroo PtK2 cells at 5 uM after 7 hrs by flow cytometry; format: functional, Potorous tridactylus
# [17] = system: A2780; assay: Induction of mitotic cell cycle arrest in human A2780 cells assessed as accumulation of cells at G1/G0 phase at 15 nM after 24 hrs by flow cytometry (Rvb= 60%); format: functional
# [18] = system: A549; assay: Induction of mitotic cell cycle arrest in human A549 cells assessed as accumulation of cells at G2+M phase at 20 nM after 24 hrs by flow cytometry (Rvb= 19.6%); format: functional
# [19] = system: PtK2; assay: Induction of microtubule bundle formation in potoroo PtK2 cells at 10 uM treated for 7 hrs followed by compound washout measured after 48 hrs; details: Potorous tridactylus
# [20] = system: A549; assay: Induction of mitotic cell cycle arrest in human A549 cells assessed as accumulation of cells at G1/G0 phase at 20 nM after 24 hrs by flow cytometry (Rvb= 39.2%); format: functional
# [21] = system: A2780; assay: Induction of mitotic cell cycle arrest in human A2780 cells assessed as accumulation of cells at G2+M phase at 15 nM after 24 hrs by flow cytometry (Rvb= 20%); format: functional
# [22] = Induction of mitotic cell cycle arrest at G1/G0 phase in potoroo PtK2 cells 10 uM after 7 hrs by flow cytometry (Rvb= 60%); format: functional, Potorous tridactylus
# [23] = system: A2780; assay: Induction of mitotic cell cycle arrest in human A2780 cells assessed as accumulation at S phase at 15 nM after 24 hrs by flow cytometry (Rvb= 17.5%); format: functional
# [24] = Induction of micronucleation in potoroo PtK2 cells at 10 uM after 7 hrs by flow cytometry; format: functional, Potorous tridactylus
# [25] = system: PtK2; assay: Induction of microtubule bundle formation in potoroo PtK2 cells at 2 uM after 7 hrs by flow cytometry; format: cell-based; details: Potorous tridactylus
# [26] = system: A2780; assay: Induction of mitotic cell cycle arrest in human A2780 cells assessed as accumulation of cells at SubG1 phase at 15 nM after 24 hrs by flow cytometry (Rvb= 2.5%); format: functional
# [27] = Induction of micronucleation in potoroo PtK2 cells at 2 uM after 7 hrs by flow cytometry; format: functional, Potorous tridactylus
# [28] = system: PtK2; assay: Induction of microtubule bundle formation in potoroo PtK2 cells at 5 uM after 7 hrs by flow cytometry; format: cell-based; details: Potorous tridactylus
# [29] = Cytotoxicity against human 1A9PTX22 cells; format: functional, cell-based; details: 1A9/ptx-22
# [30] = system: PtK2; assay: Induction of micronucleation in potoroo PtK2 cells at 10 uM after 7 hrs by flow cytometry; details: Potorous tridactylus
# [31] = Micronucleation in potoroo PtK2 cells at 10 uM treated for 7 hrs followed by compound washout measured after 48 hrs by flow cytometry; details: Potorous tridactylus
# [32] = system: A2780-1A9; assay: Cytotoxicity against human A2780-1A9 cells at 5 uM; format: functional, cell-based
# [33] = system: 1A9/ptx-22; assay: Cytotoxicity against human 1A9PTX22 cells at 5 uM; format: functional, cell-based
# [34] = system: A549; assay: Cytotoxicity against human A549 cells at 5 uM; format: functional, cell-based
# [35] = system: A2780; assay: Cytotoxicity against human A2780 cells at 5 uM; format: functional, cell-based
# [36] = system: 1A9/ptx-10; assay: Cytotoxicity against human 1A9PTX10 cells at 5 uM; format: functional, cell-based
# [37] = system: A2780 ADR; assay: Cytotoxicity against human A2780AD cells at 5 uM; format: functional, cell-based
# [38] = system: A2780; assay: Induction of mitotic cell cycle arrest in human A2780 cells assessed as accumulation of cells at SubG1 phase at 5 uM after 24 hrs by flow cytometry (Rvb= 2.5%); format: functional
# [39] = Induction of mitotic cell cycle arrest in human A2780AD cells assessed as accumulation at S phase at 5 uM after 24 hrs by flow cytometry (Rvb= 16.2%); format: functional, A2780 ADR
# [40] = system: A2780; assay: Induction of mitotic cell cycle arrest in human A2780 cells assessed as accumulation at S phase at 5 uM after 24 hrs by flow cytometry (Rvb= 17.5%); format: functional
# [41] = Induction of mitotic cell cycle arrest in human A2780AD cells assessed as accumulation of cells at G1/G0 phase at 5 uM after 24 hrs by flow cytometry (Rvb= 59.2%); format: functional, A2780 ADR
# [42] = system: A2780; assay: Induction of mitotic cell cycle arrest in human A2780 cells assessed as accumulation of cells at G2+M phase at 5 uM after 24 hrs by flow cytometry (Rvb= 20%); format: functional
# [43] = Induction of mitotic cell cycle arrest in human A2780AD cells assessed as accumulation of cells at G2+M phase at 5 uM after 24 hrs by flow cytometry (Rvb= 20.5%); format: functional, A2780 ADR
# [44] = system: A2780; assay: Induction of mitotic cell cycle arrest in human A2780 cells assessed as accumulation of cells at G1/G0 phase at 5 uM after 24 hrs by flow cytometry (Rvb= 60%); format: functional
# [45] = Induction of mitotic cell cycle arrest in human A2780AD cells assessed as accumulation of cells at SubG1 phase at 5 uM after 24 hrs by flow cytometry (Rvb= 4.1%); format: functional, A2780 ADR
smiles,measurement,setting,value
CC(=O)O[C@H]1C(=O)[C@]2(C)[C@@H](OC(=O)[C@H](C)NC(=O)c3ccc(-c4c5cc(F)c(=O)cc-5oc5cc(O)c(F)cc45)c(C(=O)O)c3)C[C@H]3OC[C@@]3(OC(C)=O)[C@H]2[C@H](OC(=O)c2ccccc2)[C@]2(O)C[C@H](OC(=O)[C@H](O)[C@@H](NC(=O)c3ccccc3)c3ccccc3)C(C)=C1C2(C)C [FLUTAX 2],Kd,[1],14 nM
same,Activity,[2],inactive
C/C(=C\c1csc(C)n1)[C@@H]1C[C@@H]2O[C@@H]2CCC[C@H](C)[C@H](O)[C@@H](C)C(=O)C(C)(C)[C@@H](O)CC(=O)O1 [EPOTHILONE A],Activity,[3],96%
same,Activity,[4],46%
same,Activity,[5],49%
same,Activity,[6],49%
same,Activity,[7],49%
same,Kd,[1],28 nM
same,Activity,[8],95%
C=C/C=C\[C@H](C)[C@H](OC(N)=O)[C@@H](C)[C@H](O)[C@@H](C)C/C(C)=C\[C@H](C)[C@@H](O)[C@@H](C)/C=C\[C@@H](O)C[C@@H]1OC(=O)[C@H](C)[C@@H](O)[C@H]1C [DISERMOLIDE],Activity,[3],31%
same,Kd,[1],0.18 nM
same,Activity,[8],27%
CC(=O)O[C@@]12CO[C@@H]1C[C@H](O)[C@@]1(C)C(=O)[C@H](O)C3=C(C)[C@@H](OC(=O)[C@H](O)[C@@H](NC(=O)OC(C)(C)C)c4ccccc4)C[C@@](O)([C@@H](OC(=O)c4ccccc4)[C@H]21)C3(C)C [DOCETAXEL],IC50,[9],0.6 nM
same,IC50,[10],0.5 nM
same,IC50,[11],285 nM
same,IC50,[12],7.2 nM
CC(=O)O[C@H]1C(=O)[C@@]2(C)[C@H]([C@H](OC(=O)c3ccccc3)[C@]3(O)C[C@H](OC(=O)[C@H](O)[C@@H](NC(=O)c4ccccc4)c4ccccc4)C(C)=C1C3(C)C)[C@]1(OC(C)=O)CO[C@@H]1C[C@@H]2O [PACLITAXEL],Activity,[13],Active
same,IC50,[14],30 nM
same,IC50,[9],1.1 nM
same,Activity,[15],36.9%
same,Activity,[16],4%
same,Activity,[17],6.5%
same,Activity,[18],8.85%
same,Activity,[19],Active
same,Activity,[20],8.4%
same,Activity,[21],70.8%
same,Activity,[22],50%
same,Activity,[23],7%
same,IC50,[11],900 nM
same,Activity,[24],4%
same,Activity,[25],4%
same,Activity,[26],15.7%
same,Activity,[27],4%
same,Kd,[1],70 nM
same,Activity,[28],4%
same,IC50,[29],19 nM
same,Activity,[30],4%
same,Activity at 10 µM,[31],40%
CC1=C[C@H]2[C@@H](O)[C@H](C)[C@@H](O)[C@@H]2[C@H]2[C@H]3[C@@H](C[C@@H]12)[C@@]1(C)CC[C@H]2OC(=O)[C@]34O[C@@]4(O1)[C@@H]2C,Activity,[32],inactive
same,Activity,[33],inactive
same,Activity,[34],inactive
same,Activity,[35],inactive
same,Activity,[36],inactive
same,Activity,[37],inactive
CC1=C[C@H]2[C@@H](O)[C@H](C)[C@@H](O)[C@@H]2[C@H]2[C@@H]3[C@H]4C(=O)O[C@@H]5CC[C@@](C)(O[C@@H]4[C@@H]5C)[C@@H]3C[C@@H]12,Activity,[38],2.8%
same,Activity,[32],inactive
same,Activity,[39],19.6%
same,Activity,[33],inactive
same,Activity,[34],inactive
same,Activity,[35],inactive
same,Activity,[40],22.5%
same,Activity,[41],56.9%
same,Activity,[42],16%
same,Activity,[43],21.5%
same,Activity,[44],58.7%
same,Activity,[36],inactive
same,Activity,[45],2%
same,Activity,[37],inactive
C/C(=C\c1csc(C)n1)[C@@H]1C[C@@H]2O[C@]2(C)CCC[C@H](C)[C@H](O)[C@@H](C)C(=O)C(C)(C)[C@@H](O)CC(=O)O1 [PATUPILONE],Activity,[3],79%
same,Activity,[4],31%
same,Activity,[5],9%
same,Activity,[6],33%
same,Activity,[7],9%
same,Kd,[1],1.3 nM
same,Activity,[8],76%
